Experimental data reported in ChEMBL document CHEMBL4308915, “Synthesis of novel pyrazoline derivatives and the evaluation of death mechanisms involved in their antileukemic activity” (Bioorg Med Chem, 2019).
pIC50: −log10 of the molar value. The source made the active and inactive calls. The calls are words filed in the database; no cut-off is given here.

Tests used:
[1] = system: K562; test: Cytotoxicity against human K562 cells assessed as reduction in cell viability after 24 hrs by MTT assay; type: functional, cell-based; details: K562, 24 h
Outline: (§1)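 MTT viability after 24 h exposure. Cells seeded at 5x10^4 per well and tested at 1-100 µM. Optical density of untreated cells set as 100% viable. IC50 derived by curve fitting. PBMC from healthy non-smoking volunteers, isolated by Ficoll-Hypaque.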

[2] = system: Jurkat; test: Cytotoxicity against human Jurkat cells assessed as reduction in cell viability after 24 hrs by MTT assay; type: functional, cell-based; outline: as §1
[3] = system: Daudi; test: Cytotoxicity against human Daudi cells assessed as reduction in cell viability after 24 hrs by MTT assay; type: functional, cell-based; outline: as §1
[4] = system: B16-F10; test: Cytotoxicity against mouse B16F10 cells assessed as reduction in cell viability after 24 hrs by MTT assay; type: functional, cell-based; details: B16-F10, 24 h; outline: as §1
[5] = system: PBMC; test: Cytotoxicity against human PBMC assessed as reduction in cell viability after 24 hrs by MTT assay; type: cell-based
[6] = system: K562; test: Cytotoxicity against human K562 cells assessed as reduction in cell viability after 48 hrs by MTT assay; type: functional, cell-based; details: K562, 48 h
[7] = system: Jurkat; test: Cytotoxicity against human Jurkat cells assessed as reduction in cell viability after 48 hrs by MTT assay; type: functional, cell-based
[8] = system: Daudi; test: Cytotoxicity against human Daudi cells assessed as reduction in cell viability after 48 hrs by MTT assay; type: functional, cell-based
[9] = system: B16-F10; test: Cytotoxicity against mouse B16F10 cells assessed as reduction in cell viability after 48 hrs by MTT assay; type: functional, cell-based; details: B16-F10, 48 h
[10] = system: PBMC; test: Cytotoxicity against human PBMC assessed as reduction in cell viability after 48 hrs by MTT assay; type: cell-based
[11] = system: K562; test: Cytotoxicity against human K562 cells assessed as reduction in cell viability after 72 hrs by MTT assay; type: functional, cell-based; details: K562, 72 h
[12] = system: Jurkat; test: Cytotoxicity against human Jurkat cells assessed as reduction in cell viability after 72 hrs by MTT assay; type: functional, cell-based
[13] = system: Daudi; test: Cytotoxicity against human Daudi cells assessed as reduction in cell viability after 72 hrs by MTT assay; type: functional, cell-based
[14] = system: B16-F10; test: Cytotoxicity against mouse B16F10 cells assessed as reduction in cell viability after 72 hrs by MTT assay; type: functional, cell-based; details: B16-F10, 72 h
[15] = system: PBMC; test: Cytotoxicity against human PBMC assessed as reduction in cell viability after 72 hrs by MTT assay; type: cell-based
[16] = Selectivity index, ratio of IC50 for human PBMC to IC50 for human K562 cells after 24 hrs; type: toxicity; details: PBMC versus K562 cells, read-out: Ratio IC50
Outline: (§2)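 MTT viability after 24 h exposure to 1-100µM; untreated control OD taken as 100%. IC50 by curve fitting in each line and in PBMC from six healthy donors (Ficoll-Hypaque). SI = IC50 PBMC / IC50 tumor line; SI ≥5 high, 2–5 moderate, <2 low.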

[17] = Selectivity index, ratio of IC50 for human PBMC to IC50 for human Jurkat cells after 24 hrs; type: toxicity; details: PBMC versus Jurkat cells, read-out: Ratio IC50; outline: as §2
[18] = Selectivity index, ratio of IC50 for human PBMC to IC50 for human Daudi cells after 24 hrs; outline: as §2
[19] = Selectivity index, ratio of IC50 for human PBMC to IC50 for mouse B16F10 cells after 24 hrs; type: toxicity; details: PBMC versus B16F10 cells, read-out: Ratio IC50; outline: as §2
[20] = Hemolytic activity in human RBC at 1 time IC50 relative to control; type: ADME, cell-based, Erythrocyte; details: red blood cells (erythrocytes), read-out: Activity
Outline: (§3)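 RBC from healthy non-smoking volunteers incubated with increasing concentrations of the selected pyrazolines. Saline served as the 0% lysis control and distilled water as the 100% lysis control. Percent hemolysis calculated relative to these controls.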

[21] = Hemolytic activity in human RBC at 2 times IC50 relative to control; type: ADME, cell-based, Erythrocyte; details: red blood cells (erythrocytes), read-out: Activity; outline: as §3
[22] = Hemolytic activity in human RBC at 3 times IC50 relative to control; type: ADME, cell-based, Erythrocyte; details: red blood cells (erythrocytes), read-out: Activity; outline: as §3
[23] = Hemolytic activity in human RBC at 9 times IC50 relative to control; type: ADME, cell-based, Erythrocyte; details: red blood cells (erythrocytes), read-out: Activity; outline: as §3
[24] = Hemolytic activity in human RBC at 12 times IC50 relative to control; type: ADME, cell-based, Erythrocyte; details: red blood cells (erythrocytes), read-out: Activity; outline: as §3
[25] = Hemolytic activity in human RBC at 15 times IC50 relative to control; type: ADME, cell-based, Erythrocyte; details: red blood cells (erythrocytes), read-out: Activity; outline: as §3
[26] = system: K562; test: Cell cycle arrest in human K562 cells assessed as increase in accumulation at G0/G1 phase at 55.7 uM after 12 hrs by propidium iodide/RNAse staining based flow cytometric analysis relative to control; type: functional
[27] = system: Jurkat; test: Cell cycle arrest in human Jurkat cells assessed as increase in accumulation at S phase at 33.7 uM after 12 hrs by propidium iodide/RNAse staining based flow cytometric analysis; type: functional
[28] = system: K562; test: Induction of apoptosis in human K562 cells assessed as increase in membrane blebbing at 55.7 uM by acridine orange/ethidium bromide staining-based fluorescence microscopic analysis; type: functional, cell-based
[29] = system: K562; test: Induction of apoptosis in human K562 cells assessed as increase in chromatin condensation at 55.7 uM by acridine orange/ethidium bromide staining-based fluorescence microscopic analysis; type: functional, cell-based
[30] = system: K562; test: Induction of apoptosis in human K562 cells assessed as increase in loss of membrane integrity at 55.7 uM by acridine orange/ethidium bromide staining-based fluorescence microscopic analysis; type: functional, cell-based
[31] = system: Jurkat; test: Induction of apoptosis in human Jurkat cells assessed as increase in membrane blebbing at 33.7 uM by acridine orange/ethidium bromide staining-based fluorescence microscopic analysis; type: functional, cell-based
[32] = system: Jurkat; test: Induction of apoptosis in human Jurkat cells assessed as increase in chromatin condensation at 33.7 uM by acridine orange/ethidium bromide staining-based fluorescence microscopic analysis; type: functional, cell-based
[33] = system: Jurkat; test: Induction of apoptosis in human Jurkat cells assessed as increase in loss of membrane integrity at 33.7 uM by acridine orange/ethidium bromide staining-based fluorescence microscopic analysis; type: functional, cell-based
[34] = system: K562; test: Induction of apoptosis in human K562 cells at 55.7 uM after 12 hrs by Annexin-V FITC staining-based flow cytometry relative to control; type: functional
[35] = system: Jurkat; test: Induction of apoptosis in human Jurkat cells at 33.7 uM after 12 hrs by Annexin-V FITC staining-based flow cytometry relative to control; type: functional
[36] = system: Jurkat; test: Induction of DNA fragmentation in human Jurkat cells assessed as increase in ladder formation at 33.7 uM after 12 hrs by ethidium bromide staining based agarose gel electrophoresis method; type: functional, cell-based
[37] = system: K562; test: Induction of apoptosis in human K562 cells assessed as increase in Bax expression at 55.7 uM after 12 hrs by flow cytometric analysis relative to control; type: functional
[38] = system: Jurkat; test: Induction of apoptosis in human Jurkat cells assessed as increase in Bax expression at 33.7 uM after 12 hrs by flow cytometric analysis relative to control; type: functional
[39] = system: K562; test: Induction of apoptosis in human K562 cells assessed as reduction in cells with intact mitochondrial membrane potential at 55.7 uM after 12 hrs by flow cytometric analysis relative to control; type: functional; parameters: scale not given: the % may be the effect or the level left
[40] = system: Jurkat; test: Induction of apoptosis in human Jurkat cells assessed as reduction in cells with intact mitochondrial membrane potential at 33.7 uM after 12 hrs by flow cytometric analysis relative to control; type: functional; parameters: scale not given: the % may be the effect or the level left
[41] = system: K562; test: Induction of apoptosis in human K562 cells assessed as decrease in survivin level at 55.7 uM after 12 hrs by flow cytometric analysis relative to control; type: functional
[42] = system: Jurkat; test: Induction of apoptosis in human Jurkat cells assessed as decrease in survivin level at 33.7 uM after 12 hrs by flow cytometric analysis relative to control; type: functional
[43] = system: Jurkat; test: Induction of apoptosis in human Jurkat cells assessed as increase in AIF release at 33.7 uM after 12 hrs by flow cytometric analysis relative to control; type: functional
[44] = system: K562; test: Induction of apoptosis in human K562 cells assessed as increase in FasR expression at 55.7 uM after 12 hrs by flow cytometric analysis relative to control; type: functional
[45] = system: K562; test: Antiproliferative activity against human K562 cells assessed as reduction in KI-67 expression at 55.7 uM after 12 hrs by flow cytometric analysis; type: functional, cell-based
[46] = system: Jurkat; test: Induction of apoptosis in human Jurkat cells assessed as increase in FasR expression at 33.7 uM after 12 hrs by flow cytometric analysis relative to control; type: functional
[47] = system: K562; test: Induction of apoptosis in human K562 cells assessed as increase in caspase-3 expression at 55.7 uM after 12 hrs by flow cytometric analysis; type: functional, cell-based
[48] = system: Jurkat; test: Induction of apoptosis in human Jurkat cells assessed as increase in caspase-3 expression at 33.7 uM after 12 hrs by flow cytometric analysis relative to control; type: functional
[49] = system: Jurkat; test: Antiproliferative activity against human Jurkat cells assessed as reduction in KI-67 expression at 33.7 uM after 12 hrs by flow cytometric analysis; type: functional, cell-based
[50] = system: PBL; test: Cytotoxicity against acute leukemia patient-derived PBL cells assessed as reduction in cell viability after 24 hrs; type: functional, cell-based; details: Homo sapiens
Outline: (§4)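 Mononuclear cells from acute leukemia patient samples (peripheral blood or bone marrow, taken before first treatment at diagnosis or relapse) isolated by Ficoll-Hypaque.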

[51] = (§5) Cytotoxicity against acute leukemia patient-derived bone marrow cells assessed as reduction in cell viability after 24 hrs; type: functional, cell-based; details: Homo sapiens; outline: as §4
[52] = organism: Homo sapiens; test: as §5; type: functional, cell-based; outline: as §4

SMILES: COc1cc(C2=NN(C(C)=O)C(c3ccc4ccccc4c3)C2)cc(OC)c1OC (stereo not drawn)
- pIC50 [1]: 4.25
- pIC50 [2]: 4.47
- pIC50 [3]: 4.34
- pIC50 [4]: 4.14
- pIC50 [5]: 3.30
- pIC50 [6]: 4.66
- pIC50 [7]: 4.56
- pIC50 [8]: 4.69
- pIC50 [9]: 4.25
- pIC50 [10]: 3.98
- pIC50 [11]: 4.81
- pIC50 [12]: 4.60
- pIC50 [13]: 5.29
- pIC50 [14]: 4.63
- pIC50 [15]: 4.26
- selectivity ratio at 24 h [16]: 8.9
- selectivity ratio at 24 h [17]: 14.7
- Ratio IC50 [18]: 10.7
- selectivity ratio at 24 h [19]: 6.9
- hemolysis at 1 times IC50 [20]: 1.9%
- hemolysis at 2 times IC50 [21]: 1.5%
- hemolysis at 3 times IC50 [22]: 1.6%
- hemolysis at 9 times IC50 [23]: 2.4%
- hemolysis at 12 times IC50 [24]: 3.2%
- hemolysis at 15 times IC50 [25]: 6.4%
- Activity [26]: 7.4%
- Activity [27]: inactive
- Activity [28]: Active
- Activity [29]: Active
- Activity [30]: Active
- Activity [31]: Active
- Activity [32]: Active
- Activity [33]: Active
- Activity [34]: 18.8%
- Activity [35]: 29.2%
- Activity [36]: Active
- Activity [37]: 16.8%
- Activity [38]: 20.5%
- Activity [39]: 26%
- Activity [40]: 41%
- Activity [41]: 22.2%
- Activity [42]: 21.4%
- Activity [43]: 6%
- Activity [44]: 34.3%
- Activity [45]: Active
- Activity [46]: 30.3%
- Activity [47]: inactive
- Activity [48]: 6.6%
- Activity [49]: Active
- Activity [50]: Dose-dependent effect
- pIC50 [50]: 3.86 to 4.56
- pIC50 [51]: 4.35 to 4.79
- Activity [52]: Dose-dependent effect
